Compound activity as filed in PubChem.
Sampled rows, rich in hits. Any-hit rate of the full collection: about 1.1%.
Thrombin inh: inhibitors of human thrombin; P00734; inhibition, % at 5 µM; alpha-thrombin, Boc-VPR-AMC fluorogenic substrate cleavage; actives 0.26% (n = 220,000);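 active = inhibition at or above 40%; inactive = inhibition below 40%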;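 note: 0% = enzyme with no compound and 100% = wells without enzyme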
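System – human alpha-thrombin · Medium – pH 7.5 Tris (50 mM) with NaCl 150 mM, Tween 20 0.05% · Compound – single-point dosing at 5 µM, 0.2% DMSO · Incubation – enzyme reaction carried out at room temperature · Technique – fluorescence of released AMC, ex 355 nm, em 460 nm · Read-out basis – % inhibition of thrombin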
hK5 inh: kallikrein 5 (human) inhibition; Q9Y337; inhibition, % at 5 µM; AID 873; recombinant hK5, fluorogenic AMC substrate cleavage; actives 0.59% (n = 210,000);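 active = inhibition of 40% or more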;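 note: 0% = enzyme controls without compound and 100% = no-enzyme blanks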
Target sequence (Q9Y337 67-293 limits assumed): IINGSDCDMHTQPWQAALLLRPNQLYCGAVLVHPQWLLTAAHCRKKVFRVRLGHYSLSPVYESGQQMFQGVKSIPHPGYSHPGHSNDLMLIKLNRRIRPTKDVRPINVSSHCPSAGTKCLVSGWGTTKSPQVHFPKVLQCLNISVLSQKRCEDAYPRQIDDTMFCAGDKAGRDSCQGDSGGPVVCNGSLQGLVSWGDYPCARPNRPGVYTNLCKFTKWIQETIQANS
FXIIa inh: factor XIIa (human) inhibition. purified FXIIa, Boc-QGR-AMC fluorogenic substrate, 2 h. actives 0.3% (n = 220,000). inhibition, % at 5 µM. AID 800; in the data active = inhibition above about 40%;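 note: 0% = enzyme with no compound and 100% = blank without enzyme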
Furin inhibitor: inhibitors of human furin; P09958; purified furin, fluorogenic substrate cleavage; inhibition, % at 20 µM or 30 µM; actives 0.061% (n = 220,000); AID 463115; in the data active = inhibition above about 25%
FXIa inh 1536: blocks human coagulation factor XIa protease activity; P03951; purified FXIa, Boc-Glu-Ala-Arg-AMC fluorogenic substrate; inhibition, % at 5 µM; actives 0.14% (n = 220,000); AID 798;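 active = inhibition of at least 40%; inactive = inhibition below 40%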;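 note: fluorescence of freed AMC excited at 355 nm; 0% = enzyme without compound and 100% = no enzyme blank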
Numbers without * were called inactive.

SMILES | Thrombin inh | hK5 inh | FXIIa inh | Furin inhibitor | FXIa inh 1536
Cc1cccc(Nc2c([N+](=O)[O-])cc(C(=O)N3CC(=O)Nc4ccccc43)cc2[N+](=O)[O-])c1 | -6 | -7 | 4 | -11 | 4
CCCCSc1nc2c(cc1C#N)CCC2 | 14 | 104* | 2 | -9 | 5
CSc1cccc(NC(=O)C2CCN(C(=O)c3ccccc3C)CC2)c1 | -9 | -10 | 0 | -22 | -1
CCN(CC)S(=O)(=O)c1ccc2c(c1)c(=O)c(C(=O)NCc1cccs1)cn2C | 64* | -7 | 12 | -29 | 5
COC(=O)c1cccc(NS(=O)(=O)c2ccc(OC)c(OC)c2)c1C | 2 | 10 | 50* | -5 | 0
Cc1c(NC(=O)CN2CCCc3ccccc32)c(=O)n(-c2ccccc2)n1C | 17 | 144* | 15 | -11 | 0
COc1ccccc1-n1cc(C(=O)NCC(=O)N2CCN(c3ccccc3)CC2)c2ccccc2c1=O | -1 | -2 | 8 | -4 | 0
CCOc1cc(S(=O)(=O)NCc2ccc(OC)cc2)c(OCC)cc1-n1cnnn1 | 69* | 46* | 20 | -7 | 18
Cc1cc(Br)c2[nH]c3c(c2c1)CCCC3=O | 3 | 0 | 54* | -13 | 31
Nc1cc(=O)[nH]c(=O)n1Cc1ccco1 | 10 | 2 | 30 | 26* | 33
O=C(OCC(=O)N1CCc2ccccc21)c1ccccc1 | -5 | -13 | 6 | -8 | -4
COC(=O)CCC(=O)Nc1nnc(C(F)(F)F)s1 | 1 | -2 | 14 | -20 | -1
C=CCC1(CC=C)CCCN1Cc1nc(COc2ccccc2)no1 | 0 | 3 | 14 | -15 | 6
O=C(Nc1cccc(F)c1)C1CCN(C(=O)c2ccccc2Cl)CC1 | 4 | 46* | 9 | -8 | 1
COc1ccc(S(=O)(=O)N2CCOCC2)cc1NC(=O)COC(=O)C1=COCCO1 | 10 | 8 | 16 | -30 | 4
CC1=C(C(=O)Nc2ccc(C)cc2)C(c2ccc(C)o2)C2=C(CC(C)(C)CC2=O)N1 (stereo unspecified) | -5 | -10 | 45* | -16 | 23
CCN1CCS/C1=C/C=C/C1=[N+](CC)CCS1 | -4 | -12 | 16 | 38* | 9
CS(=O)(=O)N(CC(=O)NCc1ccco1)Cc1ccc(Cl)cc1 | 8 | 78* | 9 | -19 | 0
C=CCNC(=O)COc1c(C)ccc(C)c1C | -2 | 7 | 4 | -18 | 4
O=C(Cc1csc(NC(=O)c2ccc(F)cc2)n1)NO | 3 | -6 | 5 | -21 | -1
O=C(CN1CCOCC1)N1CCc2ccccc2C(c2ccccc2)C1 (stereo unspecified) | 20 | 73* | -2 | -22 | 10
O=C1OC(Nc2ccc(F)c([N+](=O)[O-])c2)c2ccccc21 (stereo unspecified) | 50* | 26 | 26 | -4 | 44*
CCn1nc(C)c(CNCc2cn[nH]c2-c2cc3ccccc3o2)c1C | 1 | -1 | 8 | -17 | 0
Cn1c(=O)c2cc(NC(=O)c3ccccc3Cl)c(=O)oc2n(C)c1=O | 80* | -8 | 24 | -8 | 34
Cc1csc(N(C(=O)c2ccccc2F)c2ccccc2)n1 | 0 | -1 | 2 | -15 | -7
SMILES | Thrombin inh | hK5 inh | FXIIa inh | Furin inhibitor | FXIa inh 1536
CCc1cccc(Oc2nn[nH]n2)c1 | 20 | 77* | 16 | -11 | 9
O=c1[nH]nc(SCc2ccccc2)n1C1CC2C=CC1C2 (stereo unspecified) | -11 | -12 | 7 | -20 | -1
CC(O)C1CCC2C3CC[C@H]4CC(O)CCC4(C)C3CC3(OCCO3)C12C (stereo partly specified) | 17 | 138* | 27 | -12 | 10
COc1ccc(-c2nc(C)sc2CC(=O)O)cc1OC | 0 | 2 | 4 | -25 | -2
COC(=O)Cc1nc(Nc2ccccc2)sc1C | 3 | 5 | 8 | -31 | -1
O=C1C=C(O)c2c(O)cccc2C1=O | 55* | 11 | 18 | -15 | 11
COc1ccccc1NS(=O)(=O)c1cc(NC(=O)Nc2ccccc2)ccc1N1CCCCC1 | 19 | 53* | 22 | -4 | 12
O=C(c1ccc(S(=O)(=O)N2CCCCC2)cc1)N1CCN(CCN2C(=O)c3cccc4cccc(c34)C2=O)CC1 | 2 | 3 | 12 | -32 | 1
CC(C)N(C)CCOC(=O)/C=C/c1ccccc1 | 6 | 41* | 15 | -16 | -4
Cc1cc(NS(=O)(=O)c2ccc(NC(=O)CSc3nnc(-c4ccco4)n3N)cc2)nc(C)n1 | 62* | 29 | -8 | -11 | -8
